Measurements published in article PMC12130796 (Clinical Cancer Research, 2025).
Like-named read-outs stand apart in the source and are kept apart here.

Assays:
[1] = test system: AOGCT KGN cells; settings: read-out: EC50, inhibition of proliferation; KGN cells in vitro; cited from earlier work
[2] = test system: OATP1B2; settings: via inhibition of OATP1B2 in dorsal root ganglia cells; cited from earlier work
[3] = test system: CYP2C8; settings: cited from earlier work
[4] = Plasma pharmacokinetics of paclitaxel and metabolites; format: in vivo, human
[5] = cited from earlier work
[6] = Plasma pharmacokinetics of nilotinib in the combination; format: in vivo; settings: human, oral, Mean nilotinib AUC(0–24hours)
[7] = test system: patients with AOGCT; settings: case report, one patient with AOGCT, cited from earlier work
[8] = test system: patients with relapsed ovarian sex cord–stromal tumors; settings: weekly paclitaxel monotherapy, phase 2 arm, 32 patients (84% AOGCT); cited from earlier work
[9] = test system: E-cadherin, vimentin; assay: EMT immunofluorescence assay in tumor biopsies, log10; format: in vivo, human; settings: single-agent paclitaxel, C1D2 biopsies
[10] = test system: serine 10-phosphorylated histone H3 (pHH3); assay: pHH3 quantitative immunofluorescence; format: in vivo, human; settings: C1D2 biopsies (after paclitaxel alone) relative to baseline, P = 0.0031
How it was run: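 Adult patients with solid tumours received IV test taxane on days 1, 8 and 15 of 28-day cycles, with oral kinase inhibitor started C1D3 during dose expansion. 18-gauge core biopsies were taken at baseline, C1D2 and C1D28, snap-frozen, thawed in neutral buffered formalin, paraffin-embedded and cut at 5 micron for quantitative IFA. Per-patient means were compared by unpaired t test assuming unequal variances.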

SMILES: Cc1cn(-c2cc(NC(=O)c3ccc(C)c(Nc4nccc(-c5cccnc5)n4)c3)cc(C(F)(F)F)c2)cn1 [nilotinib]
- EC50 [1]: 13.1 µM
- Effect on paclitaxel-induced peripheral neuropathy [2]: attenuates paclitaxel-induced peripheral neuropathy
- Effect on CYP2C8-mediated 6α-hydroxypaclitaxel formation [3]: inhibits
- Effect of nilotinib coadministration on plasma paclitaxel exposures ([4]; day 8 vs day 1, DL2 vs DL3): does not modulate plasma paclitaxel exposures
- Published mean AUC(0–24hours) ([5]; nilotinib monotherapy): 3,848 ± 1,116 μmol/L × minutes
- Cmax ([5]; read-out: Clinical Cmax, 300 mg twice-daily dosing): ~2000 nM
- AUC(0-t) ([6]; day 8, DL2 (300 mg nilotinib twice daily, 80 mg/m^2 paclitaxel)): 51.2 µM·h
- AUC(0-t) ([6]; day 8, DL3 (400 mg nilotinib twice daily, 80 mg/m^2 paclitaxel)): 90.4 µM·h

SMILES: Cc1ccc(NC(=O)c2ccc(CN3CCN(C)CC3)cc2)cc1Nc1nccc(-c2cccnc2)n1 [Imatinib]
- Duration of stable disease ([7]; ref 36): over 16 months
- Duration of stable disease ([7]; ref 37): 12 months

SMILES: CC(=O)O[C@H]1C(=O)[C@@]2(C)[C@H]([C@H](OC(=O)c3ccccc3)[C@]3(O)C[C@H](OC(=O)[C@H](O)[C@@H](NC(=O)c4ccccc4)c4ccccc4)C(C)=C1C3(C)C)[C@]1(OC(C)=O)CO[C@@H]1C[C@@H]2O [paclitaxel]
- Progression-free survival [8]: 14.7 months
- Dose proportionality of plasma concentrations ([4]; across the two doses tested (60 and 80 mg/m^2)): dose-proportional
- Change in tumor EMT phenotype [9]: no obvious biologically relevant changes in EMT phenotype
- Change in mitotic arrest marker pHH3 [10]: significant increase
